Reference: ChEMBL document CHEMBL3112476, “Inhibition of IκB kinase-β and IκB kinase-α by heterocyclic adamantyl arotinoids” (Bioorg Med Chem, 2014)

How the values were obtained:
[1] = target: T1, Inhibitor of nuclear factor kappa-B kinase subunit beta (Homo sapiens) (UniProt O14920); experiment: Inhibition of recombinant IKKbeta (unknown origin) using ulight-IkappaomegaBalpha as substrate at 20 uM after 1 hr by LANCE ultra TR-FRET assay relative to control
T1 sequence (whole entry): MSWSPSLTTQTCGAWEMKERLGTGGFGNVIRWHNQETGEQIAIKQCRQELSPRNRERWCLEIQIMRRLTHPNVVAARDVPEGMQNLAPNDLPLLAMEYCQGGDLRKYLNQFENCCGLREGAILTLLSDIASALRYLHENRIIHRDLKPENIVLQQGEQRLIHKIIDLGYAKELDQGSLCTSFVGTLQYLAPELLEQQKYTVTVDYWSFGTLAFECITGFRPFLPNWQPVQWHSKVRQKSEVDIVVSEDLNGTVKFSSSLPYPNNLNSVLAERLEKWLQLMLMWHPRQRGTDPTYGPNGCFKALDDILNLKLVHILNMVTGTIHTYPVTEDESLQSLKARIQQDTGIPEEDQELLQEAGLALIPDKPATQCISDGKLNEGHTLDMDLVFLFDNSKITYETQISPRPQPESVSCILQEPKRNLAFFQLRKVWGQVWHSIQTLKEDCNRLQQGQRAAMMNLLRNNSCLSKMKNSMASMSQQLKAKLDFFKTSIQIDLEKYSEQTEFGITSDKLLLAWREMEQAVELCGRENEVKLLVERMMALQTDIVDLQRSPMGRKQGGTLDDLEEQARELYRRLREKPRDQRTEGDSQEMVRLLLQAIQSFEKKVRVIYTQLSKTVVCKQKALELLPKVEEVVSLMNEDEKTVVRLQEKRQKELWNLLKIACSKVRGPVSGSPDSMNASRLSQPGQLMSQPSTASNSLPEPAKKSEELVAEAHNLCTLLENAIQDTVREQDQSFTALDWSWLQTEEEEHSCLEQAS

[2] = target: T2, Retinoic acid receptor alpha (Homo sapiens) (UniProt P10276); experiment: Antagonist activity at Gal4-fused RARalpha (unknown origin) transfected in HEK293 cells assessed as ATRA-induced transcriptional activity at 4 uM by luciferase/beta-galactosidase reporter gene assay relative to ATRA-treated control; format: cell-based; set-up: scale not given: the % may be the effect or the level left
T2 sequence (whole entry): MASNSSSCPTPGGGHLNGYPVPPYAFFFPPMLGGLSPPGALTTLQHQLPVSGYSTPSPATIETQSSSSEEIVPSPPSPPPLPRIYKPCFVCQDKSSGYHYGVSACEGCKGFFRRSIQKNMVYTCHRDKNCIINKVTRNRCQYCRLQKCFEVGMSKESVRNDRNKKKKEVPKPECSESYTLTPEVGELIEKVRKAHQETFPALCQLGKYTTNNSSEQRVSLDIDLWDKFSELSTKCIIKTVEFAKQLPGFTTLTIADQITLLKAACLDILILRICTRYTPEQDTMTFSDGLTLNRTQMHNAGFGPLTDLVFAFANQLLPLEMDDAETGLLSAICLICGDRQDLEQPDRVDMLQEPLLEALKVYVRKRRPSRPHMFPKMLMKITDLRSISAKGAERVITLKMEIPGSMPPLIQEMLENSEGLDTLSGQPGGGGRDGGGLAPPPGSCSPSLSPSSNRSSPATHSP
Outline: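 Same Gal4-RARα HEK-293 UAS-luciferase system, stimulated with 0.1 µM atRA alone or with 4 µM compound (40-fold molar excess); 1 µM UVI2024 served as control antagonist. Background-subtracted luciferase was normalized to β-galactosidase and given as percent of atRA-stimulated cells. Data: 2–3 experiments, triplicate.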

Jurkat = experiment: Induction of apoptosis in human Jurkat cells assessed as activation of DEVDase at 5 uM after 4 hrs by fluorometric assay relative to control; format: functional
Outline: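 Jurkat cells (20,000/well, 0.5% FBS RPMI) were treated 4 h with 5 µM compound and lysed 15 min in PIPES pH 7 buffer with NP-40, cytochalasin B and protease inhibitors. An equal volume of 2× caspase buffer containing 100 µM Ac-DEVD-AFC was added. AFC fluorescence (ex 390/em 510 nm) was read every 2 min for 1 h at 37 °C; the linear slope was taken as activity, expressed as fold over DMSO control. Data: 2 experiments, triplicate.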

[3] = target: T3, Inhibitor of nuclear factor kappa-B kinase subunit alpha (Homo sapiens) (UniProt O15111); experiment: Inhibition of recombinant IKKalpha (unknown origin) using ulight-IkappaomegaBalpha as substrate at 20 uM after 2 hrs by LANCE ultra TR-FRET assay relative to control
T3 sequence (whole entry): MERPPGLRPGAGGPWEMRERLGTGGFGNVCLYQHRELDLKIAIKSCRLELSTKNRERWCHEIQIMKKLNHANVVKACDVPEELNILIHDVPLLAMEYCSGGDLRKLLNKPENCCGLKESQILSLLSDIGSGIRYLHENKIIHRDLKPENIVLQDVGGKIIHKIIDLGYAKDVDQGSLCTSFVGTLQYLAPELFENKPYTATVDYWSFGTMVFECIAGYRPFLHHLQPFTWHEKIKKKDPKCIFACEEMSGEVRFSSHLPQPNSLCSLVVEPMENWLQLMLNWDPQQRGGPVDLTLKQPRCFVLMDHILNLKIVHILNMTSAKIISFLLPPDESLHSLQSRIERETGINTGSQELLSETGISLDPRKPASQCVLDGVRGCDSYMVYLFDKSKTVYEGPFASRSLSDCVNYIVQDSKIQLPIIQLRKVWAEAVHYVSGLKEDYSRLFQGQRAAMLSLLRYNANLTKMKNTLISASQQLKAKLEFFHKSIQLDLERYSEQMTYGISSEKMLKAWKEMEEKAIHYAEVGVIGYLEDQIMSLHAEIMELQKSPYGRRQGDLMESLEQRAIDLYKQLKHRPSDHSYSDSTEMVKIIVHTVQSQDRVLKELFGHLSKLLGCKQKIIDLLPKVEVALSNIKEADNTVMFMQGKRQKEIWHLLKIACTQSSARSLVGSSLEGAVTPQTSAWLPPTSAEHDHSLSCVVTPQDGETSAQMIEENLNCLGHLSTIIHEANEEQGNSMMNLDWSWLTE
Outline: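 Recombinant IKKα (4 nM), IKKβ (1 nM) or IKKε (2 nM) in 50 mM Hepes pH 7.4, 10 mM MgCl2, 1 mM EGTA, 2 mM DTT, 0.01% Tween-20. Substrate was 50 nM ULight-IκBα (IKKα/β) or ULight-rpS6 (IKKε); ATP was 1.25 µM (α/β) or 5 µM (ε). Compound was tested at 20 µM. Incubation was 1 h (IKKβ) or 2 h (IKKα/ε) at room temperature, stopped with 20 mM EDTA plus 2 nM Eu-anti-phospho antibody, then TR-FRET 665/615 nm. Results are percent inhibition versus solvent; 3–4 experiments, triplicate.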

Row | inhibition [1] [%] | Activity [2] [%] | inhibition [3] [%] | Compound | fold change (FC) (Jurkat)
1 | 96.4 | 90 | 87.3 | Cc1cc(O)c(C23CC4CC(CC(C4)C2)C3)cc1-c1ccc2cc(C(=O)O)ccc2c1Cl | 55.8
2 | 83.9 | 95.4 | 78.5 | COc1nc(-c2ccc(C(=O)O)cc2)cnc1-c1ccc(O)c(C23CC4CC(CC(C4)C2)C3)c1 | 42.6
3 | 94.1 | 66.2 | 85.3 | O=C(O)c1ccc(-c2cnc(-c3ccc(O)c(C45CC6CC(CC(C6)C4)C5)c3)s2)cc1 | 81.4
4 | 39.8 | 74.1 | 42.3 | COCCOCOc1cc(C)c(-c2ccc(CC(=O)O)cc2Cl)cc1C12CC3CC(CC(C3)C1)C2 | 2.6
5 | 4.3 | 61.5 | 13.5 | COCCOCOc1cc(C)c(-c2ccc(/C=C/C(=O)O)cc2Cl)cc1C12CC3CC(CC(C3)C1)C2 | 1.3
6 | 79.2 | 82.7 | 33.9 | COCCOCOc1cc(C)c(-c2ccc3cc(C(=O)O)ccc3c2Cl)cc1C12CC3CC(CC(C3)C1)C2 | 12.4
7 | 95 | 33.2 | 87.9 | Cc1cc(O)c(C23CC4CC(CC(C4)C2)C3)cc1-c1ncc(-c2ccc(C(=O)O)cc2)s1 | 12.1
8 | 3.8 | 99.5 | 45.7 | COCCOCOc1cc(C)c(-c2ncc(/C=C/C(=O)O)nc2OC)cc1C12CC3CC(CC(C3)C1)C2 | 0.3
9 | 0 | 70 | 2.3 | CC(=O)NCCCOc1cc(/C=C/C(=O)O)ccc1-c1cc(C23CC4CC(CC(C4)C2)C3)c(O)cc1C | 6.3
10 | 8.2 | 93.2 | 17.9 | COc1nc(/C=C/C(=O)O)cnc1-c1ccc(O)c(C23CC4CC(CC(C4)C2)C3)c1 | 3.1
11 | 4.9 | 79.7 | 26.9 | Cc1cc(O)c(C23CC4CC(CC(C4)C2)C3)cc1-c1ccc(CC(=O)O)cc1Cl | 1.8
12 | 1.6 | 78.7 | 4.2 | COCCOCOc1ccc(-c2ncc(/C=C/C(=O)O)nc2OC)cc1C12CC3CC(CC(C3)C1)C2 | 0.2
13 | 26.2 | 87.3 | 46.6 | Cc1cc(O)c(C23CC4CC(CC(C4)C2)C3)cc1-c1ncc(/C=C/C(=O)O)s1 | 1.5
14 | 1.9 | 94.2 | 4.5 | COCCOCOc1ccc(-c2ncc(/C=C/C(=O)O)s2)cc1C12CC3CC(CC(C3)C1)C2 | 0.6
15 | 4.9 | 67.1 | 23.7 | Cc1cc(O)c(C23CC4CC(CC(C4)C2)C3)cc1-c1ccc(/C=C/C(=O)O)cc1Cl | 0.8
16 | 87.7 | 61.6 | 73.3 | COCCOCOc1cc(C)c(-c2ncc(-c3ccc(C(=O)O)cc3)s2)cc1C12CC3CC(CC(C3)C1)C2 | 4.9
17 | 25.4 | 109 | 23.8 | COCCOCOc1ccc(-c2ncc(-c3ccc(C(=O)O)cc3)nc2OC)cc1C12CC3CC(CC(C3)C1)C2 | 2.5
18 | 7.3 | 89 | 50.1 | COc1nc(/C=C/C(=O)O)cnc1-c1cc(C23CC4CC(CC(C4)C2)C3)c(O)cc1C | 2.6
19 | 5 | 92.4 | 32.8 | O=C(O)/C=C/c1cnc(-c2ccc(O)c(C34CC5CC(CC(C5)C3)C4)c2)s1 | 0.6
20 | 89.3 | 92.4 | 82.9 | COCCOCOc1ccc(-c2ncc(-c3ccc(C(=O)O)cc3)s2)cc1C12CC3CC(CC(C3)C1)C2 | 9.8
21 | 12.2 | 75.3 | 29.2 | COCCOCOc1cc(C)c(-c2ncc(/C=C/C(=O)O)s2)cc1C12CC3CC(CC(C3)C1)C2 | 1.6
